PAFAH1B3 FP inh – PAFAH1B3 enzyme inhibitors, primary screen, biochemical, fluorescence polarization, human; 340,000 tested, 0.28% active; inhibition, % at 3.39 µM; AID 492972, 2010; Platelet-activating factor acetylhydrolase IB subunit alpha1 (Homo sapiens), Q15102; recombinant PAFAH1B3, FP-rhodamine probe;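 active = inhibition above the screen-wide average of all tested compounds plus 3 SD, cut at about 25% in these data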
Target sequence (Q15102 whole entry, looked up): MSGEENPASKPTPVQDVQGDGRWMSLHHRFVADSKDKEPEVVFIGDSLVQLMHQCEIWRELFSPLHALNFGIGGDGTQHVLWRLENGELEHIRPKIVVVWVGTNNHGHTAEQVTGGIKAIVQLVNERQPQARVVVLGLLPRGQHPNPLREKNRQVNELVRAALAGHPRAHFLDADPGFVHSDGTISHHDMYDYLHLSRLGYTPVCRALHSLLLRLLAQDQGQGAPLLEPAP
ARFGAP1 inhibitor – inhibitors of rat ARFGAP1 GAP activity, primary screen, biochemical, fluorescence polarization, GDP tracer. inhibition, % at 16.5 µM. ADP-ribosylation factor GTPase-activating protein 1 (Rattus norvegicus), Q62848. AID 651572, 2012. Arfgap1-stimulated ARF1 GTP hydrolysis, GDP FP detection. 360,000 tested, 0.26% active;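 active = inhibition above a per-plate limit, mean inhibition of low control wells plus 3 SD, cut at about 25% in these data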
Target sequence (Q62848 1-136 limits assumed): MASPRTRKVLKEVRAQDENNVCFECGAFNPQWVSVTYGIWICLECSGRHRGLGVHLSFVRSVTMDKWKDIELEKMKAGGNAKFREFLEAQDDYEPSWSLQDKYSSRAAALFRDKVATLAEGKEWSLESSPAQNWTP
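material = rat Arfgap1 catalytic domain, aa 1-136 | also added = human ARF1(Δ1-17)-GTP substrate | compound dosing = one concentration, 16.5 µM, DMSO 1.26% | times = GTP hydrolysis reaction 2 h at 25 °C | measured by = FP, GDP Alexa 633 tracer displaced from anti-GDP antibody, 620/688 nm | evaluation = percent inhibition of Arfgap1-stimulated GTP hydrolysis | replication = single well per compound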
PAFAH2 inh – PAFAH2 enzyme inhibitors, primary screen, biochemical, fluorescence polarization, human | Platelet-activating factor acetylhydrolase 2, cytoplasmic (Homo sapiens), Q99487 | recombinant PAFAH2, FP-rhodamine activity probe | inhibition, % at 3.39 µM | 340,000 tested, 0.99% active | AID 492956, 2010;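 active = inhibition above the mean over all tested compounds plus 3 SD, cut at about 30% in these data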;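 also: inhibitors block probe labeling of enzyme so polarization drops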
ASAP1 inh – inhibitors of human ASAP1 ArfGAP activity, primary screen, biochemical, fluorescence polarization; Arf-GAP with SH3 domain, ANK repeat and PH domain-containing protein 1 (Homo sapiens), …; ASAP1-stimulated ARF1 GTP hydrolysis, GDP FP detection; inhibition, % at 16.5 µM; 360,000 tested, 0.19% active; AID 624377, 2012; in the data active = inhibition above about 25%
PAFAH1B2 inh – PAFAH1B2 enzyme inhibitors, primary screen, biochemical, fluorescence polarization, human; recombinant PAFAH1B2, FP-rhodamine activity probe; inhibition, % at 3.39 µM; 340,000 tested, 1.2% active;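 active = inhibition above the mean of all tested compounds plus 3 SD, cut at about 24% in these data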
pPAFAH FP inh – pPAFAH enzyme inhibitors, primary screen, biochemical, fluorescence polarization, human. inhibition, % at 3.39 µM. recombinant pPAFAH, FP-rhodamine probe fluorescence polarization. 330,000 tested, 1.5% active;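 active = inhibition above the mean inhibition across the screen plus 3 SD, cut at about 25% in these data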;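 also: inhibitors block binding of the rhodamine activity-based probe so polarization drops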
PAFAH2 confirm – PAFAH2 enzyme inhibitors, confirmation, biochemical, fluorescence polarization, human. shares compounds with PAFAH2 inh. recombinant PAFAH2, FP-rhodamine activity probe. inhibition, % at 3.39 µM. 2,300 tested, 65% active;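 active = mean inhibition over three repeats above a set limit taken from the earlier primary screen, cut at about 30% in these data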;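 also: inhibitor blocks binding of rhodamine activity probe so polarization falls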
Of the large screens only hits and unclear results are named; the others gave an inactive call (follow-up assays come after a bar, where shown). Rows were chosen to be rich in hits. Some 2.7% of all compounds tested hit in one or more screens of this group.

O=C(c1ccc(COc2ccc(Cl)cc2Cl)o1)N1CCCC1	PAFAH2 inh 30 (no result: pPAFAH FP inh) | PAFAH2 confirm inactive
O=C(COC(=O)c1cccs1)Nc1cccc(S(=O)(=O)N2CCOCC2)c1	PAFAH2 inh 64 | PAFAH2 confirm 63
O=C(NN=Cc1ccco1)C(=O)Nc1cccc(C(F)(F)F)c1	none (no result: PAFAH1B3 FP inh, PAFAH2 inh, PAFAH1B2 inh, pPAFAH FP inh)
COC(=O)N1Cc2ccnnc2CC1c1ccccc1-c1ccc(OC)cc1 (stereo not drawn)	none (no result: PAFAH1B3 FP inh, PAFAH2 inh, PAFAH1B2 inh, pPAFAH FP inh)
O=C(COc1ccc([N+](=O)[O-])cc1Cl)N1CCOCC1	none
C[C@H]1C(=O)N(C)CCN1C(=O)c1ccc(OC2CCN(CCc3ccccc3)CC2)cc1	none (no result: PAFAH1B3 FP inh, PAFAH2 inh, PAFAH1B2 inh, pPAFAH FP inh)
CN1OC[C@@H]2CN(C(=O)c3ccc([N+](=O)[O-])cc3)[C@H](c3ccccc3Br)C[C@@H]21	none (no result: PAFAH1B3 FP inh, PAFAH2 inh, PAFAH1B2 inh, pPAFAH FP inh)
N#CC1(NC(=O)COC(=O)c2ccccc2SCC(=O)N2CCCC2)CCCCC1	PAFAH2 inh 80.6 | PAFAH2 confirm 80.4
CN(Cc1ccccc1)C(=O)c1cccc(NC(=O)Cc2cccc(NC(=O)C3CCN(C(=O)CCc4ccccc4)CC3)c2)c1	none (no result: PAFAH1B3 FP inh, PAFAH2 inh, PAFAH1B2 inh, pPAFAH FP inh)
O=C(COC(=O)c1ccc(=O)[nH]c1)Nc1cccc(S(=O)(=O)N2CCOCC2)c1	PAFAH2 inh 66 | PAFAH2 confirm 48
COc1ccc(Cn2c(O)c(C=Nc3ccc(OC)cc3)c3ccccc3c2=O)cc1	none
Cc1ccc2[nH]c(O)c(N=Nc3nc4ccccc4s3)c2c1	PAFAH2 inh 55 | PAFAH2 confirm 36
CN(C)S(=O)(=O)c1cccc(NC(=O)COC(=O)/C=C/c2ccc(Br)o2)c1	PAFAH2 inh 40 | PAFAH2 confirm 35
O=c1c2c([nH]c3ccccc13)C(=C1CCCC1)CC2	PAFAH2 inh 33 (no result: ARFGAP1 inhibitor, ASAP1 inh) | PAFAH2 confirm inactive
O=C(CSc1ccccc1)Nc1nc2ccccc2[nH]1	none
CN1CCN(C(=O)CNC(=O)C23CC4CC(CC(C4)C2)C3)CC1	none
Cc1ccc(-n2ncc(C(=O)N3CCc4ccccc4C3)c2NC(=O)c2ccco2)cc1C	PAFAH2 inh 34.9 | PAFAH2 confirm inactive
COc1ccc(C(=O)Nc2cccc(/C=C(\CCC(=O)O)c3nc4ccccc4s3)c2)cc1	none
Cc1ccc(C)c(SCC(=O)NNC(=O)c2csc(N3CCOCC3)n2)c1	PAFAH2 inh 30.3 | PAFAH2 confirm 31.0
COc1ccc(C(=O)C(=O)N2CCN(C(=O)c3ccccc3C(F)(F)F)CC2)cc1OC	none (no result: PAFAH1B3 FP inh, PAFAH2 inh, PAFAH1B2 inh, pPAFAH FP inh)
O=C(COC(=O)c1ccc2c(c1)OCCO2)Nc1cc(S(=O)(=O)N2CCOCC2)ccc1Cl	PAFAH2 inh 64.1 | PAFAH2 confirm 44.5
CCC12OC(=N)C(C#N)(C1C)C(C#N)(C#N)C(c1ccccc1)O2 (stereo not drawn)	none
O=c1oc(-c2cccc(S(=O)(=O)N3CCOCC3)c2)nc2ccccc12	PAFAH2 inh 61 | PAFAH2 confirm 55
CN(C)S(=O)(=O)c1ccc(Cl)c(NC(=O)COC(=O)c2ccc3c(c2)NC(=O)CS3)c1	PAFAH2 inh 48.1 | PAFAH2 confirm 40.1
CN(C)S(=O)(=O)N(CC(=O)N(Cc1ccccc1)Cc1ccccc1)c1ccccc1	PAFAH2 inh 37.9 | PAFAH2 confirm inactive
COc1ccc(N(CC(=O)NCCSCc2ccc(C)cc2)S(=O)(=O)c2ccccc2)cc1	none
CN(CC(=O)Nc1ccc(F)c(F)c1F)C(=O)CCN1C(=O)C2CCCCC2C1=O (stereo not drawn)	none
CC(=O)NC1CCCCN(C)C1=O (stereo not drawn)	none (no result: PAFAH1B3 FP inh, PAFAH2 inh, PAFAH1B2 inh, pPAFAH FP inh)
CC(=O)Nc1cccc(-c2nnc(-c3ccc(C)cc3)o2)c1	none (no result: pPAFAH FP inh)
C=C(C)c1nc2cc(OC)c(OC)cc2c(=O)o1	none
